Measured values gathered from unrelated publications.
Protocols differ between the studies behind these lines.
Target: Mitogen-activated protein kinase 7 (MAPK7, Homo sapiens, UniProt Q13164)

Structure (SMILES) | test | system | setting | measurement | result
CS(=O)(=O)N1CCCC(NC(=O)[C@H](CCC2CCCCC2)NC(=O)c2ccc(CNc3ncnc4c3nnn4-c3ccccc3)cc2)C1 (stereo partly shown) | cell-free assay, competition with immobilised ligand | – | 0.1 µM | remaining binding | 94%
O=C(Nc1cnn(-c2csc(C(=O)NC3COC3)c2)c1)Nc1ccccc1Cl | enzyme activity, inhibitor | – | 5 µM | remaining activity | 119%
Cc1nccc(COC(=O)N2C[C@@H]3[C@@H](CNC(=O)c4ccc5[nH]nnc5c4)[C@@H]3C2)n1 | cell-free assay, competition with immobilised ligand | – | 1 µM | remaining binding | 98%
COc1cc(/C=C/C(=O)CC(=O)/C=C/c2ccc(O)c(OC)c2)ccc1O | enzyme activity, inhibitor | – | 1 µM | activity vs control | 62%
COc1ccc2c(c1)O[C@@H](c1ccc(OC)c(OC)c1)C[C@H]2NC(=O)C1(c2ccc3c(c2)OC(F)(F)O3)CC1 | cell-free assay, competition with immobilised ligand | – | 1 µM | remaining binding | 100%
COc1cccc2c(NCc3ccccc3)nc(-n3c(N)nc4ccccc43)nc12 | target engagement in cells, inhibitor, chemoproteomics | – | 20 mM | inhibition | -14.3%
CC(C)(C)c1nc(-c2cccc(NS(=O)(=O)c3c(F)cccc3F)c2F)c(-c2ccnc(N)n2)s1 | enzyme activity, inhibitor, radiometric | – | 1 µM | remaining activity | 74%
Cn1cc(Cl)c2c(Oc3c(F)cc(Nc4cc(Cl)nc(N)n4)cc3F)ccnc21 | cell-free assay, competition with immobilised ligand | – | 0.1 µM | remaining binding | 100%
FC(F)(F)Oc1cccc(-c2cnc3ccc(-c4ccncc4)nn23)c1 | enzyme activity, inhibitor, radiometric | – | 1 µM | activity vs control | 51%
CNc1cc(Oc2cc(C(=O)Nc3cc(N4CCN(C)CC4)cc(C(F)(F)F)c3)ccc2C)ncn1 | target engagement in cells, inhibitor, chemoproteomics | Huh-7 | 1 µM | inhibition | -24.1%
Nc1ncnc2occ(-c3ccc(NC(=O)Nc4cc(C(F)(F)F)ccc4F)cc3)c12 | cell-free assay, inhibitor | – | 20 µM | remaining signal | 1.6%
Cc1sc(C(=O)NC2COC2)cc1-n1cc(NC(=O)Nc2c(F)cccc2Cl)cn1 | enzyme activity, inhibitor | – | 10 µM | remaining activity | 95.7%
COc1cc(Nc2cnc(C#N)c(O[C@H](C)CN(C)C)n2)ncc1-c1cnn(C)c1 | enzyme activity, inhibitor, radiometric | – | 1 µM | remaining activity | 86%
